Laboratory results as given in ChEMBL document CHEMBL3259614, “Design, synthesis, and structure-activity relationship studies of novel fused heterocycles-linked triazoles with good activity and water solubility” (J Med Chem, 2014).
Values after ≈ are worked out from the molar mass of the structure shown.

Tests used:
[1] = tested on: Candida albicans; test: Antimicrobial activity against Candida albicans SC5314 after 24 hrs by serial dilution method; format: functional; details: SC5314, 24 h
Summary of the method: (§1)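 Broth serial dilution MIC in 96-well plates following NCCLS/CLSI methods. Compounds were dissolved in DMSO and serially diluted in growth medium, with incubation at 35 °C. […] C. parapsilosis 22019 served as the quality-control strain in each assay.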

[2] = tested on: Candida albicans; test: Antimicrobial activity against Candida albicans Y0109 after 24 hrs by serial dilution method; format: functional; details: Y0109, 24 h; summary of the method: as §1
[3] = tested on: Candida parapsilosis; test: Antimicrobial activity against Candida parapsilosis 22019 after 24 hrs by serial dilution method; format: functional; details: Lodderomyces parapsilosis, 22019, 24 h; summary of the method: as §1
[4] = tested on: Cryptococcus neoformans; test: Antimicrobial activity against Cryptococcus neoformans 32609 after 72 hrs by serial dilution method; format: functional; details: Cryptococcus neoformans, 32609, 72 h; summary of the method: as §1
[5] = tested on: Nakaseomyces glabratus; test: Antimicrobial activity against Candida glabrata 537 after 24 hrs by serial dilution method; format: functional; details: Nakaseomyces glabratus, 537, 24 h; summary of the method: as §1
[6] = tested on: Aspergillus fumigatus; test: Antimicrobial activity against Aspergillus fumigatus 7544 after 48 hrs by serial dilution method; format: functional; details: Aspergillus fumigatus, 7544, 48 h; summary of the method: as §1
[7] = tested on: Candida albicans; test: Antimicrobial activity against fluconazole-resistant Candida albicans 100 after 24 hrs by serial dilution method; format: functional; details: Candida albicans, 100, 24 h
Summary of the method: (§2)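 Broth serial-dilution MIC in 96-well plates following NCCLS guidance. Compounds were dissolved in DMSO and serially diluted in growth medium. Clinical isolates came from a hospital collection. […] C. parapsilosis ATCC 22019 served as the quality-control strain in each assay.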

[8] = tested on: Candida albicans; test: Antimicrobial activity against fluconazole-resistant Candida albicans 103 after 24 hrs by serial dilution method; format: functional; details: Candida albicans, 103, 24 h; summary of the method: as §2
[9] = tested on: Candida albicans; test: Antimicrobial activity against fluconazole-resistant Candida albicans J18 after 24 hrs by serial dilution method; format: functional; details: J18, 24 h; summary of the method: as §2
[10] = tested on: Candida albicans; test: Antimicrobial activity against fluconazole-resistant Candida albicans J28 after 24 hrs by serial dilution method; format: functional; details: J28, 24 h; summary of the method: as §2
[11] = tested on: Candida albicans; test: Antimicrobial activity against fluconazole-resistant Candida albicans J38 after 24 hrs by serial dilution method; format: functional; details: J38, 24 h; summary of the method: as §2
[12] = Aqueous solubility of the compound in hydrochloric acid solution at pH 1.2; format: physicochemical
Summary of the method: (§3)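 Excess solid was stirred for 3 h in pH 1.2 hydrochloric acid or pH 7.4 phosphate buffer, then filtered through 0.45 μm. Absorbance at the UV maximum was compared with a methanol standard, C′ = A′C/A, with values reported in mg/mL. Determined at 30 °C; mean ± SD, n = 3.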

[13] = Aqueous solubility of the compound in phosphate buffer at pH 7.4; format: physicochemical; summary of the method: as §3
[14] = tested on: Candida albicans; test: Ratio of fluconazole MIC to compound MIC for fluconazole-resistant Candida albicans 103 after 24 hrs by serial dilution method; format: functional
[15] = tested on: Candida albicans; test: Ratio of fluconazole MIC to compound MIC for fluconazole-resistant Candida albicans 100 after 24 hrs by serial dilution method; format: functional
[16] = tested on: Candida albicans; test: Ratio of fluconazole MIC to compound MIC for fluconazole-resistant Candida albicans J18 after 24 hrs by serial dilution method; format: functional
[17] = target: Voltage-gated inwardly rectifying potassium channel KCNH2 (Homo sapiens, UniProt Q12809); test: Inhibition of human ERG expressed in CHO cells by whole-cell patch clamp assay; format: cell-based
Chain of Voltage-gated inwardly rectifying potassium channel KCNH2 (Q12809 whole entry): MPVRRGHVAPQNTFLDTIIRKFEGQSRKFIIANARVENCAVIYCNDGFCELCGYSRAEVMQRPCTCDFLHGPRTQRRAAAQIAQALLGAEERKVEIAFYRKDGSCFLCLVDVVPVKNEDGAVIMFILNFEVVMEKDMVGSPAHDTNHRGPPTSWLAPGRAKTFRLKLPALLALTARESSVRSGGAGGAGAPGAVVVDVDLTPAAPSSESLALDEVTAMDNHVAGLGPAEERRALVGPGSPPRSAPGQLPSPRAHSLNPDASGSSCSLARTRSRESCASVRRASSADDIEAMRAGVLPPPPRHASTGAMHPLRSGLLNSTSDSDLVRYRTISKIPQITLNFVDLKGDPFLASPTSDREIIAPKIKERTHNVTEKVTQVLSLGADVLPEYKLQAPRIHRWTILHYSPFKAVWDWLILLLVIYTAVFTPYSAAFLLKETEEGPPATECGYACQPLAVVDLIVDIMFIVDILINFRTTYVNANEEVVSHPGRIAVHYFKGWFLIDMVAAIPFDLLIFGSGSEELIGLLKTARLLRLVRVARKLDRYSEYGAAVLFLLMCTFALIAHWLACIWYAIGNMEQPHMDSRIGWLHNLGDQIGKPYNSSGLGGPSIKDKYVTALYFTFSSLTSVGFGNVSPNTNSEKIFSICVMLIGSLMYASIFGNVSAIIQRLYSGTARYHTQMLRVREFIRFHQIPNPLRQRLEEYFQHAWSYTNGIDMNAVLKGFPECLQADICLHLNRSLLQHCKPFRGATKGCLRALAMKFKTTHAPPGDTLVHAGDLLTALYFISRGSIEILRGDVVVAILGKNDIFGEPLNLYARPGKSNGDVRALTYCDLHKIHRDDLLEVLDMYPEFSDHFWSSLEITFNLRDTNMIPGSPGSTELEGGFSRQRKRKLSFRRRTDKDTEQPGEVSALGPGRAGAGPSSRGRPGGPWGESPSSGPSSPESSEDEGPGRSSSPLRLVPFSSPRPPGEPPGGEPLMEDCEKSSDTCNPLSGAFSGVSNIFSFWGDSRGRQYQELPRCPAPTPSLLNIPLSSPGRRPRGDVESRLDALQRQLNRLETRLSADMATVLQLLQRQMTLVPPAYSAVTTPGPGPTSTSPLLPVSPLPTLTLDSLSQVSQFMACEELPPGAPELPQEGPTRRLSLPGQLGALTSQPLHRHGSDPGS

[18] = tested on: Candida albicans; test: Antimicrobial activity against Candida albicans SC5314 infected in ICR mouse assessed as mean survival days at 0.5 mg/kg, po qd for 5 days starting 2 hrs post infection (reference value: 9.0 +/- 0.67 days); format: functional
Summary of the method: (§4)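 Reference arm of the systemic C. albicans SC5314 model: female ICR mice (18−22 g, n = 10) were infected iv with 0.2 mL of 5 × 10⁶ CFU/mL. Fluconazole was given orally in distilled water, qd for 5 days from 2 h post-infection. Mean survival days were scored over 30 days.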

[19] = tested on: Candida albicans; test: Antimicrobial activity against Candida albicans SC5314 infected in ICR mouse assessed as mean survival days at 0.5 mg/kg, po qd for 5 days starting 2 hrs post infection (reference value: 5.2 +/- 2.35 days starting 2 hrs post infection); format: functional; summary of the method: as §4
[20] = tested on: Candida albicans; test: Antimicrobial activity against fluconazole-resistant Candida albicans 103 infected in ICR mouse assessed as mean survival days at 0.5 mg/kg, po qd for 5 days starting 2 hrs post infection (reference value: 1.5 +/- 0.53 days); format: functional

Structure (SMILES): C[C@@H](N1CCn2nc(-c3ccccc3)nc2C1)[C@](O)(Cn1cncn1)c1ccc(F)cc1F
- MIC [1]: 0.0625 µg/mL (≈ 0.138 µM)
- MIC [2]: 0.125 µg/mL (≈ 0.277 µM)
- MIC [3]: 0.125 µg/mL (≈ 0.277 µM)
- MIC [4]: 0.125 µg/mL (≈ 0.277 µM)
- MIC [5]: 0.125 µg/mL (≈ 0.277 µM)
- MIC [6]: 32 µg/mL (≈ 70.9 µM)
- MIC [7]: > 32 µg/mL
- MIC [8]: > 32 µg/mL
- MIC [9]: > 32 µg/mL
- MIC [10]: 0.5 µg/mL (≈ 1.11 µM)
- MIC [11]: 0.0625 µg/mL (≈ 0.138 µM)
- solubility [12]: 316 µg/mL (≈ 700 µM)
- solubility [13]: 97 µg/mL (≈ 215 µM)
- Ratio [14]: 16
- Ratio [15]: 16
- Ratio [16]: 16

Structure (SMILES): CCC(C)n1ncn(-c2ccc(N3CCN(c4ccc(OCC5COC(Cn6cncn6)(c6ccc(Cl)cc6Cl)O5)cc4)CC3)cc2)c1=O (racemic) [ITRACONAZOLE]
- IC50 [17]: > 40 µM

Structure (SMILES): OC(Cn1cncn1)(Cn1cncn1)c1ccc(F)cc1F [FLUCONAZOLE]
- MIC [1]: 0.5 µg/mL (≈ 1.63 µM)
- MIC [2]: 0.5 µg/mL (≈ 1.63 µM)
- MIC [3]: 1 µg/mL (≈ 3.27 µM)
- MIC [4]: 0.5 µg/mL (≈ 1.63 µM)
- MIC [5]: 0.25 µg/mL (≈ 0.816 µM)
- MIC [6]: > 64 µg/mL
- MIC [7]: 512 µg/mL (≈ 1670 µM)
- MIC [8]: > 1020 µg/mL
- MIC [9]: > 1020 µg/mL
- MIC [10]: > 4 µg/mL
- MIC [11]: > 4 µg/mL
- Survival [18]: 13.1 days
- Survival [19]: 11.7 days
- Survival [20]: 2.3 days
